Experimental data from ChEMBL document CHEMBL3102711 (Eur J Med Chem, 2014).
Active and inactive are the calls of the source. The calls are words filed in the database; no cut-off is given here.

Tests used:
[1] = (§1) Induction of apoptosis in human MUTU-I cells assessed as accumulation at pre-G1 phase at 10 uM after 24 hrs using propidium iodide staining by FACS analysis; type: functional
Summary of the method: (§2)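 Cells (7.5×10^5 per 5 mL) were treated, then washed in cold PBS and fixed overnight at 4 °C in 70% ethanol. They were stained with RNase A and propidium iodide for 30 min at 37 °C in the dark. Flow cytometry counted 10,000 gated cells, and the pre-G1 fraction was scored.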

[2] = Antiproliferative activity against human DG75 cells after 72 hrs by Alamar blue assay; type: functional, cell-based; details: DG-75, 72 h
MUTU-I [3] = test: Induction of apoptosis in human MUTU-I cells assessed as activation of caspase 3 and 7 at 10 uM after 8 hrs by Apotox-Glo Triplex assay; type: functional, cell-based
Summary of the method: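 Cells were seeded at 10,000/well and treated at 10 µM for 8 h. Caspase-Glo reagent (Apotox-Glo Triplex) was added, followed by brief orbital shaking and 30 min at room temperature, then a luminescence read. Vinblastine 100 nM was the positive control, with a Student's t-test against vehicle.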

[4] = Antiproliferative activity against human MUTU-I cells after 24 hrs by Alamar blue assay; type: functional, cell-based
DG-75 = test: Antiproliferative activity against human DG75 cells at 10 uM after 24 hrs by Alamar blue assay
MUTU-I [5] = test: (§3) Antiproliferative activity against human MUTU-I cells at 10 uM after 24 hrs by Alamar blue assay; type: functional
Summary of the method: (§4)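 Cells were treated with a single 10 µM dose for 24 h. PBMCs came from healthy-donor blood by Ficoll density separation and were kept in IMDM with 10% FBS. Viability was read by Alamar Blue fluorescence (590 nm, ex 544 nm) against untreated cells. Three independent experiments were run, with a Student's t-test against vehicle.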

PBMC = test: Antiproliferative activity against human PBMC at 10 uM after 24 hrs by Alamar blue assay; type: cell-based; summary of the method: as §4
[6] = as §3; type: functional; summary of the method: as §4
[7] = Antiproliferative activity against human DG75 cells at 10 uM after 72 hrs by Alamar blue assay; type: functional, DG-75
HL-60 [8] = test: Induction of apoptosis in human HL60 cells expressing p-glycoprotein; type: functional, cell-based
HL-60 [9] = test: Induction of apoptosis in human HL60 cells expressing BCRP; type: functional, cell-based
HL-60 [10] = test: Induction of apoptosis in human HL60 cells; type: functional, cell-based
MUTU-I [11] = test: as §1; type: functional; summary of the method: as §2

Row | SMILES | EC50 [2] [µM] | EC50 [4] [µM] | further results
1 | O=C(/C=C/c1c2ccccc2cc2ccccc12)N1CCCCC1 | > 100 | 1.9 | Activity [1]: 15.44%; Activity (MUTU-I [3]): Active
2 | CCOC(=O)C1CC2c3ccccc3C1c1ccccc12 (centres undefined) | > 100 | 55.4 | –
3 | CCOC(=O)C1C2c3ccccc3C(c3ccccc32)C1C(=O)OCC (centres undefined) | > 100 | 89.4 | –
4 | CC[C@]1(O)C[C@@H]2CN(CCc3c([nH]c4ccccc34)[C@@](C(=O)OC)(c3cc4c(cc3OC)N(C)[C@H]3[C@@](O)(C(=O)OC)[C@H](OC(C)=O)[C@]5(CC)C=CCN6CC[C@]43[C@@H]65)C2)C1 [VINBLASTINE] | – | – | Activity [1]: 52.89%; Activity (DG-75): Active; Activity (MUTU-I [5]): Active; Activity (PBMC): Non-toxic
5 | N#CC1CC2c3ccccc3C1(COC(=O)c1ccccc1)c1ccccc12 (centres undefined) | > 100 | 24.5 | –
6 | CC(=O)OCC12c3ccccc3C(CC1C#N)c1ccccc12 (centres undefined) | > 100 | 12.8 | –
7 | Clc1ccc(N2CCN(CC3CC4c5ccccc5C3c3ccccc34)CC2)cc1 (centres undefined) | > 100 | > 100 | –
8 | C1=C(CN2CCCCC2)C2c3ccccc3C1c1ccccc12 | 10.2 | 31.5 | –
9 | N#CC1CC2c3ccccc3C1(CO)c1ccccc12 (centres undefined) | > 100 | > 100 | –
10 | CN(C)C(=O)/C=C/c1c2ccccc2cc2ccccc12 | > 100 | 24.9 | –
11 | Clc1ccc(COC(Cn2ccnc2)c2ccc(Cl)cc2Cl)c(Cl)c1 (centres undefined) [MICONAZOLE] | – | – | Activity [6]: >90%; Activity [7]: >90%
12 | N#C/C=C/c1c2ccccc2cc2ccccc12 | > 100 | 21.2 | –
13 | O=[N+]([O-])/C=C/c1c2ccccc2cc2ccccc12 | 1.5 | 3 | Activity [1]: 31.43%; Activity (HL-60 [8]): Active; Activity (HL-60 [9]): Active; Activity (MUTU-I [3]): Active; Activity (PBMC): Toxic; Activity (HL-60 [10]): Active
14 | CCN(CC)C(=O)O/N=C/C12c3ccccc3C(CC1C#N)c1ccccc12 (centres undefined) | 3.1 | 28.4 | Activity (MUTU-I [11]): inactive; Activity (HL-60 [8]): inactive; Activity (HL-60 [9]): inactive; Activity (MUTU-I [3]): inactive; Activity (PBMC): Non-toxic; Activity (HL-60 [10]): inactive
15 | O=C(O)C1CC2c3ccccc3C1c1ccccc12 (centres undefined) | – | > 100 | –
16 | CCN(CC)C(=O)/C=C/c1c2ccccc2cc2ccccc12 | 9.3 | 21.5 | –
17 | CCN(CC)CC1C2c3ccccc3C(c3ccccc32)C1CN(CC)CC (centres undefined) | 51.8 | 65 | –
18 | CN(CC1CC2c3ccccc3C1c1ccccc12)C1CCCCC1 (centres undefined) | 35.5 | 23 | Activity (HL-60 [8]): inactive; Activity (HL-60 [9]): inactive; Activity (HL-60 [10]): inactive
19 | O=C(O)C1C2c3ccccc3C(c3ccccc32)C1C(=O)O (centres undefined) | – | > 100 | –
20 | CNC(=O)/C=C/c1c2ccccc2cc2ccccc12 | > 100 | 62.5 | –
21 | O=[N+]([O-])c1ccc(/C=C/c2c3ccccc3cc3ccccc23)cc1 | > 100 | 8.8 | –
22 | CC(=O)O/N=C/C12c3ccccc3C(CC1C#N)c1ccccc12 (centres undefined) | > 100 | 34.6 | –
23 | O=C(O)C(Cc1ccc(O)cc1)NC(=O)C1CC2c3ccccc3C1c1ccccc12 (centres undefined) | – | > 100 | –
24 | CC(C)CC(NC(=O)C1CC2c3ccccc3C1c1ccccc12)C(=O)O (centres undefined) | – | > 100 | –
25 | Cc1ccc(N2CCN(C(=O)/C=C/c3c4ccccc4cc4ccccc34)CC2)cc1 | > 100 | 38.5 | –
26 | CN(C)CC1CC2c3ccccc3C1c1ccccc12 (centres undefined) | > 100 | > 100 | –
27 | N#C/C=C/C12c3ccccc3C(CC1C#N)c1ccccc12 (centres undefined) | > 100 | > 100 | –
